# Test results published in ChEMBL document CHEMBL4257467, “Synthesis and pharmaceutical characterization of site specific mycophenolic acid-modified Xenopus glucagon-like peptide-1 analogs” (Medchemcomm, 2018).
# Calls of active or inactive are those of the source. *1 amine or outer side, *2 acyl side, *3 side chain or, on linkers, in order; H or OH if unused. Where a SMILES comes first, the peptide text is derived from it. Side-chain parts run from the residue outwards. The star is where a group is joined. Mycophenolyl = COc1c(C)c2c(c(O)c1C/C=C(\C)CCC(=O)*)C(=O)OC2; γGlu = O=C(O)[C@H](CCC(=O)[*:2])N[*:1]; 12Ado = NCCCCCCCCCCCC(=O)O; Ahx = NCCCCCC(=O)O
# Columns and labels:
# Albumin = Albumin (Homo sapiens, UniProt P02768); test: Binding affinity to human serum albumin after 60 mins by ultrafiltration-based HPLC analysis; type: ADME; conditions: human serum albumin, read-out: PB (converted)
# Albumin, sequence (P02768 whole entry): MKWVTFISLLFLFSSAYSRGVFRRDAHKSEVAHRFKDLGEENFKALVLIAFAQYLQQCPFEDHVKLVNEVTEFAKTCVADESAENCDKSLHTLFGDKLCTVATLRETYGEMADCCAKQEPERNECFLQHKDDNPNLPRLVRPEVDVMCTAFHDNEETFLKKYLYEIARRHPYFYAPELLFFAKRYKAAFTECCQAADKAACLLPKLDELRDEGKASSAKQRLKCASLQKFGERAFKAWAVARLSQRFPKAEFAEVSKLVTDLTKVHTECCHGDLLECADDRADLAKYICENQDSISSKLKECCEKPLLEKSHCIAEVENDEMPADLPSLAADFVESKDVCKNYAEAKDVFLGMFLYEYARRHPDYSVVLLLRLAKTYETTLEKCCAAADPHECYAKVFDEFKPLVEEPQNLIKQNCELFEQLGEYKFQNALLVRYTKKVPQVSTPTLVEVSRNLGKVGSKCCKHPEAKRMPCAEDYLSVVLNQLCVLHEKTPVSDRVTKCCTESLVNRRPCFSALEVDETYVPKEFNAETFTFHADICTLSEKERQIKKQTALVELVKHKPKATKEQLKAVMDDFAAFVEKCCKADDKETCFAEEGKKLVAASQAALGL
# How it was run: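 Peptide in PBS pH 7.4 (100 μg ml−1) mixed with HSA (10 mg ml−1 in PBS), incubated 60 min at 37 °C. Ultrafiltration through 30 kDa cutoff filter, 30 min at 3500 rpm. Free compound in filtrate by HPLC. Membrane adsorption checked (<4%). Repeated three times.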
# Mus musculus [1] = test: Hypoglycemic activity in C57BL/6J m+/+ Lepr db mouse assessed as blood glucose level at 25 nmol/kg, ip pretreated for 30 mins followed by glucose challenge and measured after 15 mins by IPGTT; type: functional
# How it was run: (§1)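 Male db/db mice (30–40 g, 9 weeks, n = 6) fasted 18 h. Saline or peptide 25 nmol kg−1 ip at −30 min, ip glucose 1 g kg−1 at 0 min. Tail-vein glucose by glucometer at −30, 0, 10, 15, 30, 45, 60, 120 min. Plasma insulin by mouse insulin ELISA. AUC0–120min for glucose and insulin calculated; means ± SD.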
# Mus musculus [2] = test: Hypoglycemic activity in non-fasting C57BL/6J m+/+ Lepr db mouse assessed as reduction in blood glucose AUC (0 to 48 hrs) at 25 to 100 nmol/kg, ip by glucometric method; type: functional, organism-based
# How it was run: (§2)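 Non-fasting male db/db mice (30–40 g, 9 weeks, n = 6) with free food and water. Single ip dose at 0 h: liraglutide 25 nmol kg−1, test peptides 25 or 100 nmol kg−1, or saline. Blood glucose by glucometer at 0, 2, 4, 6, 12, 24, 48 h. Rebound time to >15 mmol L−1 and AUC0–48h derived; means ± SD.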
# [3] = Half life in Sprague-Dawley rat plasma at 0.5 mL by LC-MS/MS analysis; type: ADME, cell-free; conditions: Sprague-Dawley
# How it was run: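 Plasma from male Sprague-Dawley rats (200–250 g). Peptide in PBS pH 7.4 added to initial 1000 ng ml−1 and incubated at 37 °C for 48 h. Samples at 2, 4, 8, 12, 24, 36, 48 h precipitated with acetonitrile containing 2% formic acid, centrifuged, analysed by LC-MS/MS in MRM mode. Degradation curves in triplicate.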
# Mus musculus [4] = test: Antidiabetic activity in C57BL/6J m+/+ Lepr db mouse assessed as increase in plasma insulin AUC (0 to 120 mins) at 25 nmol/kg, ip pretreated for 30 mins followed by glucose challenge by ELISA; type: functional, organism-based; how it was run: as §1
# [5] = molecular target: Glucagon-like peptide 1 receptor (Homo sapiens, UniProt P43220); test: Agonist activity at human GLP1 receptor expressed in HEK293 cells assessed as increase in cAMP level after 30 mins by HTRF method; type: functional, cell-based
# Glucagon-like peptide 1 receptor, sequence (P43220 whole entry): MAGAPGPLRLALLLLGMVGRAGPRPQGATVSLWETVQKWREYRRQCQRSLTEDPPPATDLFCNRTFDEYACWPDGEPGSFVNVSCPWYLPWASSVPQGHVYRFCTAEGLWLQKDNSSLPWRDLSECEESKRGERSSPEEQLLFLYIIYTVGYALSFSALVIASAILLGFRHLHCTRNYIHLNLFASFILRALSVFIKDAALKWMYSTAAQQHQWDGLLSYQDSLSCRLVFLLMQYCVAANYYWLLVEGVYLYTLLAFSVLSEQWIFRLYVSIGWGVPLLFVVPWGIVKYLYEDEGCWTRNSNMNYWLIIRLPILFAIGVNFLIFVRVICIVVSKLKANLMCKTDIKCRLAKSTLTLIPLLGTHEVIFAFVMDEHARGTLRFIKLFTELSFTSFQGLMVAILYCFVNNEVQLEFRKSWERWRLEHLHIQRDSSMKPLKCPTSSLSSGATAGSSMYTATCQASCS
# How it was run: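 HEK293 cells stably expressing human GLP-1 receptor, thawed, suspended in DMEM with 20 mM HEPES, 2 mM L-Glu, 0.5% FBS, 1% pen-strep. Compounds dissolved in DMSO, diluted in assay buffer to 1 × 10−13–1 × 10−6 M final, 30 min at 37 °C in 5% CO2. cAMP read by HTRF. EC50 as means ± SD of three individual experiments, n = 3.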
# Mus musculus [6] = test: Antidiabetic activity in C57BL/6J m+/+ Lepr db mouse assessed as plasma insulin level at 25 nmol/kg, ip pretreated for 30 mins followed by glucose challenge and measured after 15 mins by ELISA; type: functional; how it was run: as §1
# Mus musculus [7] = test: Antidiabetic activity in Kunming mouse assessed as reduction in blood glucose AUC at 25 nmol/kg, ip pretreated for 30 mins followed by glucose-challenge and measured after 15 to 120 mins by IPGTT; type: functional, organism-based
# How it was run: (§3)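 Male Kunming mice (20–25 g, n = 6) fasted overnight. Peptide or saline 25 nmol kg−1 ip at −30 min, ip glucose 2 g kg−1 at 0 min. Tail-vein blood glucose by glucometer at −30, 0, 15, 30, 60 and 120 min. Glucose AUC0–120min calculated; means ± SD.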
# Mus musculus [8] = test: Antidiabetic activity in Kunming mouse assessed as reduction in blood glucose level at 25 nmol/kg, ip pretreated for 30 mins followed by glucose-challenge and measured after 15 to 120 mins by IPGTT; type: functional, organism-based; how it was run: as §3
# Mus musculus [9] = test: Hypoglycemic activity in non-fasting C57BL/6J m+/+ Lepr db mouse assessed as rebound time from the lowest glucose level (12 mmol/L) to diabetic glucose level (>15 mmol/L) at 25 nmol/kg, ip by glucometric method; type: functional; how it was run: as §2
# Mus musculus [10] = test: Hypoglycemic activity in non-fasting C57BL/6J m+/+ Lepr db mouse assessed as rebound time from the lowest glucose level (12 mmol/L) to diabetic glucose level (>15 mmol/L) at 100 nmol/kg, ip by glucometric method; type: functional; how it was run: as §2
# Mus musculus [11] = test: Antidiabetic activity in C57BL/6J m+/+ Lepr db mouse assessed as increase in non-fasting plasma insulin levels at 50 nmol/kg, ip administered once daily for 5 weeks measured every 4 days during compound dosing; type: functional, organism-based
# Mus musculus [12] = test: Antidiabetic activity in C57BL/6J m+/+ Lepr db mouse assessed as reduction in body weight gain at 50 nmol/kg, ip administered once daily for 5 weeks measured every 4 days during compound dosing relative to control; type: functional; set-up: scale not given: the % may be the effect or the level left
# Mus musculus [13] = test: Antidiabetic activity in C57BL/6J m+/+ Lepr db mouse assessed as reduction in glycated hemoglobin level at 50 nmol/kg, ip administered once daily for 5 weeks relative to control; type: functional; set-up: scale not given: the % may be the effect or the level left
# Mus musculus [14] = test: Antidiabetic activity in C57BL/6J m+/+ Lepr db mouse assessed as serum triglyceride level at 50 nmol/kg, ip administered once daily for 5 weeks (reference value: 2.3 +/- 0.3 mmol/L); type: functional
# Mus musculus [15] = test: Antidiabetic activity in C57BL/6J m+/+ Lepr db mouse assessed as change in blood glucose level at 50 nmol/kg, ip administered once daily for 5 weeks followed by glucose challenge measured after 15 to 120 mins by IPGTT; type: functional, organism-based
# Mus musculus [16] = test: Antidiabetic activity in C57BL/6J m+/+ Lepr db mouse assessed as reduction in food intake at 50 nmol/kg, ip administered once daily for 5 weeks measured every 4 days during compound dosing; type: functional, organism-based
# Mus musculus [17] = test: Toxicity in C57BL/6J m+/+ Lepr db mouse assessed as HDL-cholesterol level at 50 nmol/kg, ip administered once daily for 5 weeks (reference value: 1.7 +/- 0.3 mmol/L); type: organism-based; conditions: in vivo, 840 h
# Mus musculus [18] = test: Hypoglycemic activity in C57BL/6J m+/+ Lepr db mouse assessed as reduction in fasting blood glucose level at 25 nmol/kg, ip pretreated for 30 mins followed by glucose challenge at 6 hrs interval for 24 hrs and measured up to 3 hrs by OGTT; type: functional, organism-based
# How it was run: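 Male db/db mice (30–40 g, 9 weeks, n = 6) fasted 18 h, given saline or peptide 25 nmol kg−1 ip at −0.5 h. Oral glucose 1.5 g kg−1 at 0 h, repeated every 6 h (6, 12, 18 h) over 24 h. Blood glucose by glucometer at 0, 0.25, 0.5, 1, 2 and 3 h after each load.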
# Mus musculus [19] = test: Antidiabetic activity in C57BL/6J m+/+ Lepr db mouse assessed as non-fasting blood glucose levels at 50 nmol/kg, ip administered once daily for 5 weeks measured every 4 days during compound dosing; type: functional
# Mus musculus [20] = test: Antidiabetic activity in C57BL/6J m+/+ Lepr db mouse assessed as serum total cholesterol level at 50 nmol/kg, ip administered once daily for 5 weeks (reference value: 6.5 +/- 0.4 mmol/L); type: functional
# Mus musculus [21] = test: Hepatotoxicity in C57BL/6J m+/+ Lepr db mouse assessed as serum ALT level at 50 nmol/kg, ip administered once daily for 5 weeks (reference value: 61.4 +/- 10 IU/L); type: toxicity, organism-based; conditions: in vivo, 840 h
# Mus musculus [22] = test: Antidiabetic activity in C57BL/6J m+/+ Lepr db mouse assessed as serum LDL-cholesterol level at 50 nmol/kg, ip administered once daily for 5 weeks (reference value: 2.2 +/- 0.3 mmol/L); type: functional
# Mus musculus [23] = test: Hypoglycemic activity in C57BL/6J m+/+ Lepr db mouse assessed as blood glucose AUC (0 to 120 mins) at 25 nmol/kg, ip pretreated for 30 mins followed by glucose challenge by IPGTT; type: functional, organism-based; how it was run: as §1
# Mus musculus [24] = test: Hepatotoxicity in C57BL/6J m+/+ Lepr db mouse assessed as serum AST level at 50 nmol/kg, ip administered once daily for 5 weeks (reference value: 75 +/- 7.4 IU/L); type: toxicity, organism-based; conditions: in vivo, 840 h
# Mus musculus [25] = test: Antidiabetic activity in C57BL/6J m+/+ Lepr db mouse assessed as reduction in blood glucose AUC (0 to 120 mins) at 50 nmol/kg, ip administered once daily for 5 weeks followed by glucose challenge by IPGTT; type: functional, organism-based
Compound,fraction unbound at 1 h (Albumin),Activity (Mus musculus [1]) [nmol/L],Activity (Mus musculus [2]),half-life [3] [h],Activity (Mus musculus [4]),EC50 [5] [nM],Activity (Mus musculus [6]) [mIU/L],Activity (Mus musculus [7]),Activity (Mus musculus [8]),Time (Mus musculus [9]) [h],Time (Mus musculus [10]) [h],further results
CC[C@H](C)[C@H](NC(=O)[C@H](CC(C)C)NC(=O)[C@H](Cc1c[nH]c2ccccc12)NC(=O)[C@H](CCC(=O)O)NC(=O)[C@@H](NC(=O)[C@H](Cc1ccccc1)NC(=O)[C@H](CCC(=O)O)NC(=O)[C@H](CCCCNC(=O)CC[C@H](NC(=O)CCCCCCCCCCCNC(=O)CC/C(C)=C/Cc1c(O)c2c(c(C)c1OC)COC2=O)C(=O)O)NC(=O)[C@H](C)NC(=O)[C@H](C)NC(=O)[C@H](CCC(=O)O)NC(=O)[C@H](CCC(=O)O)NC(=O)[C@H](CCC(=O)O)NC(=O)[C@H](CC(C)C)NC(=O)[C@H](Cc1ccc(O)cc1)NC(=O)[C@H](CCC(=O)O)NC(=O)[C@@H](NC(=O)[C@@H](NC(=O)[C@H](CC(=O)O)NC(=O)[C@H](CC(N)=O)NC(=O)[C@@H](NC(=O)[C@H](Cc1ccc(O)cc1)NC(=O)[C@@H](NC(=O)CNC(=O)[C@H](CCC(=O)O)NC(=O)CNC(=O)[C@@H](N)Cc1cnc[nH]1)[C@@H](C)O)[C@@H](C)O)C(C)C)[C@@H](C)O)[C@@H](C)CC)C(=O)N[C@@H](CCCCN)C(=O)NCC(=O)N[C@@H](CCCCN)C(=O)N1CCC[C@H]1C(=O)N[C@@H](CO)C(=O)N[C@@H](CO)C(=O)NCC(=O)N[C@@H](C)C(=O)N1CCC[C@H]1C(=O)N1CCC[C@H]1C(=O)N1CCC[C@H]1C(=O)N[C@@H](CO)C(=O)O (H-HGEGTYTNDVTEYLEEEAAK([γGlu-12Ado-Mycophenolyl])EFIEWLIKGKPSSGAPPPS-OH),0.152,1.24e+07,Active,34.2,Active,5.2,16.5,Active,Active,18.9,30.4,
H-HGEGTYTNDVTEYLEEEAAK([γGlu-12Ado-Mycophenolyl])EFIEWLIKGKPSSGAPPSKKKKKK-OH,0.146,1.07e+07,Active,39.8,Active,3.1,18,Active,Active,23.8,38.4,Activity (Mus musculus [11]): Active; Activity (Mus musculus [12]): 55%; Activity (Mus musculus [13]): 6.7%; Activity (Mus musculus [14]): 1.4 mmol/L; Activity (Mus musculus [15]): Active; Activity (Mus musculus [16]): Active; Activity (Mus musculus [17]): 1.6 mmol/L; Activity (Mus musculus [18]): Active; Activity (Mus musculus [19]): 11.2 to 14.9 mmol/L; Activity (Mus musculus [20]): 4.5 mmol/L; Activity (Mus musculus [21]): 56.9 IU/L; Activity (Mus musculus [22]): 1.4 mmol/L; Activity (Mus musculus [23]): Active; Activity (Mus musculus [24]): 62.4 IU/L; Activity (Mus musculus [25]): Active
H-HGEGTYTNDVTEYLEEEAAK([γGlu-Ahx-Mycophenolyl])EFIEWLIKGKPSSGAPPSKKKKKK-OH,0.361,,,22.1,,2.8,,Active,Active,,,
SEMAGLUTIDE,,1.1e+07,,,Active,,17.2,Active,Active,,,
